# Compound activity (PubChem BioAssay)
# Shown are actives, neighbours in structure and some others; about 1.9% of the full set was active somewhere.
# CHRM4 antagonist: human M4 muscarinic receptor antagonists, primary screen, CHO cells, Fluo-8 calcium fluorescence. AID 624125, 2012. CHO-hM4 cells, ACh EC80. Muscarinic acetylcholine receptor M4 (Homo sapiens), P08173. inhibition, % at 3 µM. 360,000 tested, 0.73% active;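 active = inhibition above its plate's cutoff, the mean inhibition of sample wells plus 3 SD, cut at about 27% in these data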;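 also: 0% = acetylcholine EC80 with DMSO and 100% = DMSO without agonist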
# Target sequence (P08173 whole entry, looked up): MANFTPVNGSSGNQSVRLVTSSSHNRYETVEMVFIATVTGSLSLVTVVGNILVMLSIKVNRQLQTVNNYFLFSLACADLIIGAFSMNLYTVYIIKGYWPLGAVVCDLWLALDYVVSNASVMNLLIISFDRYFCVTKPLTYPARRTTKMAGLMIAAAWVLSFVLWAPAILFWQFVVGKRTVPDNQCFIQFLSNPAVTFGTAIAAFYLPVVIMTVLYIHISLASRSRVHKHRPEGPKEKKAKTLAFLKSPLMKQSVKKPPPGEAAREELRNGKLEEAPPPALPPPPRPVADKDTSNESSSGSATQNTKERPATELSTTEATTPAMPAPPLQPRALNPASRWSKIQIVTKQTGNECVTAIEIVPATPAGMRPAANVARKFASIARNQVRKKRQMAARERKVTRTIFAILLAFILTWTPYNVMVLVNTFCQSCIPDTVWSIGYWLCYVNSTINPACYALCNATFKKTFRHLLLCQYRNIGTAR
# M5 antag: human M5 muscarinic receptor antagonists, primary screen, CHO cells, Fluo-8 calcium fluorescence | Muscarinic acetylcholine receptor M5 (Homo sapiens), P08912 | CHO-hM5 cells, ACh EC80 | inhibition, % at 3 µM | 360,000 tested, 0.59% active;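 active = inhibition above a per-plate cutoff, the mean of that plate's test compounds plus 3 SD, cut at about 27% in these data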;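 also: 0% = acetylcholine EC80 with DMSO and 100% = DMSO without agonist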
# CHRM5 PAM: human M5 muscarinic receptor positive allosteric modulators, primary screen, CHO-K1 cells, Fluo-8 calcium fluorescence; CHO-K1 hM5, ACh EC20 PAM; 0% = ACh EC20, 100% = ACh EC100; activation, % at 3 µM; 360,000 tested, 0.3% active; Muscarinic acetylcholine receptor M5 (Homo sapiens), P08912;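 active = activation above the run cutoff, the mean activation of all test compounds plus 3 SD, cut at about 18% in these data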
#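 Probe or stimulus: acetylcholine, EC20 level; Assay system: human M5 receptor in CHO-K1 cells; Schedule: compound preincubation 140 s before EC20 acetylcholine addition; Technique: intracellular calcium via Fluo-8 fluorescence; Dosing: single-point, 3 µM nominal; Read-out basis: percent activation from peak-over-basal fluorescence ratio, scaled EC20-to-EC100 acetylcholine; Repeats: one well per compound, no replicates.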
# M4 ag: human M4 muscarinic receptor agonists, primary screen, CHO-K1 cells, Fluo-8 calcium fluorescence; CHO-K1 hM4/Gqi5; vehicle 0%, full acetylcholine response 100%; 360,000 tested, 0.14% active; Muscarinic acetylcholine receptor M4 (Homo sapiens), P08173; activation, % at 3 µM;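 active = activation above the run mean over all test wells plus 3 SD, cut at about 32% in these data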;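 also: peak over basal fluorescence ratio per well then scaled between controls; 0% = DMSO wells and 100% = acetylcholine at EC100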
# CHRM4 PAM: human M4 muscarinic receptor positive allosteric modulators, primary screen, CHO-K1 cells, Fluo-8 calcium fluorescence. CHO-K1 hM4/Gqi5, ACh EC20; 0% = ACh EC20, 100% = maximal ACh. activation, % at 3 µM. 360,000 tested, 0.4% active. Muscarinic acetylcholine receptor M4 (Homo sapiens), P08173;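 active = activation above its plate's cutoff, the mean activation of sample wells plus 3 SD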
# CHRM5 agonist: human M5 muscarinic receptor agonists, primary screen, CHO-K1 cells, Fluo-8 calcium fluorescence | CHO-K1 hM5 cells; 0% DMSO wells, 100% maximal acetylcholine response | 360,000 tested, 0.19% active | activation, % at 3 µM | AID 624037, 2012;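 active = activation above the run's mean over test compounds plus 3 SD, cut at about 23% in these data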;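 also: signal is peak over basal fluorescence ratio across the kinetic read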
# * marks the source's active call; other numbers are inactive results; ! = repeats disagree.
SMILES,CHRM4 antagonist,M5 antag,CHRM5 PAM,M4 ag,CHRM4 PAM,CHRM5 agonist
Cc1cccc(N/C(N)=N/c2nc(C)cc(C)n2)c1,15.9,-1.4,-11.7,37.2*,-7.1,13.7
COc1ccc(C2CC(=O)C(C=NCCO)=C(O)C2)cc1 (stereo not given),-9.9,-12.5,19.0*,1.1,-3.1,5.2
O=C(NC1CCCC1)C1C(c2ccc(C(F)(F)F)cc2)=Nc2ccccc2N1C(=O)c1cccc(C(F)(F)F)c1 (stereo not given),35.0*,9.1,-12.0,-0.3,-7.1,-0.7
O=C(Nc1ccccc1)N(c1ccccc1)C1C=CS(=O)(=O)C1 (stereo not given),45.2*,6.4,-4.8,-0.9,-10.7,-1.8
Cn1c(-c2ccc3c(c2)OCO3)cnc1NCc1ccccc1,11.3,0.6,-6.2,0.7,-12.9,-7.6
O=C1Nc2ccccc2-c2nnnn2C1N1CCCC1 (stereo not given),0.1,7.6,1.1,0.5,0.8,-2.0
CCCCc1ccc(N/C(N)=N/c2nc(C)cc(C)n2)cc1,86.7*,77.3*,-30.3,114.5*,-18.4,51.1*
COc1ccccc1N1CCN(C2C(=O)Nc3ccccc3-n3nnnc32)CC1 (stereo not given),-16.3,9.0,-7.1,8.3,17.3,6.7
CN1C(=O)S/C(=C\c2ccc(-n3cncn3)cc2)C1=O,-4.9,-13.4,21.0*,1.6,4.1,3.7
Cc1cccc(NC(=O)CCCN2C(=O)C3CC=CCC3C2=O)c1 (stereo not given),0.0,7.5,-2.2,0.2,0.6,-3.9
CCCNC(=O)C1(C)CCCN(C(=O)COc2ccc(Cl)cc2Cl)C1 (stereo not given),-6.4,-3.9,-2.4,1.9,-0.4,1.1
O=C(Oc1cccc2cccnc12)c1ccc(N2C(=O)C3C4CCC(C4)C3C2=O)cc1 (stereo not given),9.7,1.5,7.5,1.1,25.6*,1.6
CS(=O)(=O)N(CC(=O)Nc1ccccc1C(=O)NCCc1ccccc1)c1ccc2c(c1)OCCO2,41.3*,-3.1,-8.5,0.7,-14.1,3.7
COc1ccc(OC)c(-c2nnc3n2N=C(c2ccc(OC(F)F)c(OCC4CC4)c2)CS3)c1,27.6*,21.5,-39.8,0.6,-13.2,-9.1
c1ccc(CN2CCN(C(c3ccccc3)c3ccccc3)CC2)cc1,12.1,8.6,-25.8,-2.2,-15.1,-16.7
CC(=O)/C(C(=N)N1CCN(C(c2ccccc2)c2ccccc2)CC1)=C(\C)O,91.4*,83.4*,-19.9,2.4,-24.6,-7.6
CC1(C(=O)Nc2ccc3c(c2)OCCO3)CCN1C(=O)Cc1ccc(-c2ccccc2)cc1 (stereo not given),15.0,30.1*,-14.3,10.0,-4.2,5.8
Cc1ccc(-c2nn(CCC(=O)O)cc2/C=C\C(=O)c2ccc(Br)cc2)cc1,-15.9,-1.4,23.3*,0.8,19.4*,-2.7
O=C(CCc1nnc(-c2ccccc2)o1)c1ccc(Cl)cc1,12.6,5.5,7.9,2.4,33.3*,0.1
CC(C)(C)c1ccc(S(=O)(=O)Nc2ccc(C(O)(C(F)(F)F)C(F)(F)F)cc2)cc1,2.2,3.8,-1.8,0.1,0.6,-1.0
CC1(c2ccc(OC(F)F)cc2)NC(=O)N(CC(=O)Nc2ccc(OC(F)F)cc2)C1=O (stereo not given),15.6,22.4,7.1,38.0*,-6.6,26.7*
Cc1ccc(C(=O)Nc2ncc([N+](=O)[O-])s2)cc1,5.1,31.6*,-18.7,15.3,-6.3,2.4
CCCCN(C)C(=O)c1cccc(OC2CCN(CC(C)(C)C)CC2)c1,1.9,2.2,-5.0,2.4,-3.2,-20.9
CSc1nnc(N(CCC#N)CCC#N)s1,-13.2,-4.2,39.8*,0.3,1.4,-3.9
